ChEMBL document CHEMBL2440043, “Synthesis and structure-activity relationship of 2-phenyliminochromene derivatives as inhibitors for aldo-keto reductase (AKR) 1B10” (Bioorg Med Chem, 2013)

Key:
[1] = target: T1, Aldo-keto reductase family 1 member B10 (Homo sapiens, UniProt O60218); assay: Inhibition of human recombinant N-terminal His6-tagged AKR1B10 expressed in Escherichia coli by fluorescence assay in presence of NADPH
Target sequence in this assay (O60218 whole entry): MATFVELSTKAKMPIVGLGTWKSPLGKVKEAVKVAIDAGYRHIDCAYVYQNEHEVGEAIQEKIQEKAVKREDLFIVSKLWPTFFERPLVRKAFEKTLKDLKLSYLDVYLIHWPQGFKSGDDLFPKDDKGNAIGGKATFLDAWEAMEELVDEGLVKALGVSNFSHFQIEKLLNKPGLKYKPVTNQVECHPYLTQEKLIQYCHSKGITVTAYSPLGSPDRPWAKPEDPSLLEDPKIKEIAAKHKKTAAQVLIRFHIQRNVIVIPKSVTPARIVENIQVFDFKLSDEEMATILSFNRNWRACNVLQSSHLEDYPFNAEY

[2] = target: T2, Aldo-keto reductase family 1 member B1 (Homo sapiens, UniProt P15121); assay: Inhibition of human recombinant N-terminal His6-tagged AKR1B1 expressed in Escherichia coli by fluorescence assay in presence of NADPH
[3] = target: T2, Aldo-keto reductase family 1 member B1; assay: Inhibition of human recombinant N-terminal His6-tagged AKR1B1 expressed in Escherichia coli at 10000 nM by fluorescence assay in presence of NADPH
[4] = target: Aldo-keto reductase family 1 member B10 (Homo sapiens, UniProt O60218, Q303S); assay: Competitive inhibition of human recombinant AKR1B10 Q303S mutant expressed in Escherichia coli using geraniol as substrate by double-reciprocal plot analysis in presence of NADP+
Chain of Aldo-keto reductase family 1 member B10 (Homo sapiens, UniProt O60218, Q303S) (O60218 whole entry Q303S): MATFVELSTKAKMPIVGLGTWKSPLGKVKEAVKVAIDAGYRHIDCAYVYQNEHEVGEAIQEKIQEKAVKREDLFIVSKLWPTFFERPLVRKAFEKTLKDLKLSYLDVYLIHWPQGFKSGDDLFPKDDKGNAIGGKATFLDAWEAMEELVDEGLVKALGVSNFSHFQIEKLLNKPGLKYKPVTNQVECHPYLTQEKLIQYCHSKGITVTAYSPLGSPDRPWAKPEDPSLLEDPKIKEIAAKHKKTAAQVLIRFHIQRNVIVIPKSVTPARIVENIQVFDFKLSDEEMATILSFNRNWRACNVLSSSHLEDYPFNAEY
In short: (§1)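 Purified enzyme from E. coli, assayed by NADP⁺-linked geraniol oxidation at 25 °C. NADPH formation was read by fluorescence (ex 340 nm, em 455 nm). NADP⁺ was saturating at 0.25 mM, with five geraniol concentrations (25–200 μM) and three inhibitor concentrations. Ki came from replots of the slopes and intercepts of double-reciprocal plots; mean of at least three determinations.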

[5] = target: Aldo-keto reductase family 1 member B10 (Homo sapiens, UniProt O60218, W220Y); assay: Competitive inhibition of human recombinant AKR1B10 W220Y mutant expressed in Escherichia coli using geraniol as substrate by double-reciprocal plot analysis in presence of NADP+
Chain of Aldo-keto reductase family 1 member B10 (Homo sapiens, UniProt O60218, W220Y) (O60218 whole entry W220Y): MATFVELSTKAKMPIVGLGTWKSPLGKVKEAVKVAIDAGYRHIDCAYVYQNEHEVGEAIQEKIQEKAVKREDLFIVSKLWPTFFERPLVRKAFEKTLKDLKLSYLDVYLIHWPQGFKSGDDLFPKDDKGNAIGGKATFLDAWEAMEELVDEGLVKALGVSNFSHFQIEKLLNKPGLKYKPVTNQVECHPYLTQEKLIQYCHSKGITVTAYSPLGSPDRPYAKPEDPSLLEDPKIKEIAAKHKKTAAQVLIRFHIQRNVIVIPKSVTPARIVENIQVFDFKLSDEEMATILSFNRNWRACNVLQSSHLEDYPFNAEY
In short: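 Trp220Tyr mutant purified from E. coli; geraniol oxidation with saturating NADP⁺ (0.25 mM) at 25 °C, followed by NADPH fluorescence (ex 340 nm, em 455 nm). Five geraniol levels (50–800 μM) were tested at three inhibitor concentrations. Ki came from slope and intercept replots of double-reciprocal plots; mean of at least three determinations.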

[6] = target: T1, Aldo-keto reductase family 1 member B10; assay: Competitive inhibition of wild-type human recombinant N-terminal His6-tagged AKR1B10 expressed in Escherichia coli using geraniol as substrate by double-reciprocal plot analysis in presence of NADP+; in short: as §1
Target sequence in this assay (O60218 whole entry): as the sequence (O60218 whole entry) above

[7] = target: T1, Aldo-keto reductase family 1 member B10; assay: Inhibition of human recombinant N-terminal His6-tagged AKR1B10 expressed in Escherichia coli at 10000 nM by fluorescence assay in presence of NADPH
Target sequence in this assay (O60218 whole entry, looked up): as the sequence (O60218 whole entry) above

## O=C(O)Cc1ccc(/N=c2\oc3cc(O)ccc3cc2C(=O)Nc2ccccn2)cc1
[1]
  IC50: 13 nM
[2]
  IC50: 20 nM

## COc1ccc(/N=c2\oc3cc(O)ccc3cc2C(=O)NC2CCCCC2)cc1
[1]
  IC50: 11 nM
[2]
  IC50: 27 nM

## O=C(Nc1ccccn1)c1cc2ccc(O)cc2o/c1=N\c1ccc(O)cc1
[1]
  IC50: 6.8 nM
[2]
  IC50: 24 nM

## COc1ccc(/N=c2\oc3cc(O)ccc3cc2C(=O)NCCCO)cc1
[1]
  IC50: 8.8 nM
[2]
  IC50: 29 nM

## Cc1ccc(/N=c2\oc3cc(O)ccc3cc2C(=O)Nc2ccccn2)cc1
[1]
  IC50: 8.6 nM
[2]
  IC50: 26 nM

## COc1ccc(/N=c2\oc3cc(O)ccc3cc2C(=O)NCCO)cc1
[1]
  IC50: 11 nM
[2]
  IC50: 20 nM

## O=C(Nc1ccccn1)c1cc2ccc(O)cc2o/c1=N\c1ccc(Br)cc1
[1]
  IC50: 14 nM
[2]
  IC50: 25 nM

## COc1ccc(/N=c2\oc3cccc(O)c3cc2C(=O)Nc2ccccn2)cc1
[3]
  inhibition: < 30%
[2]
  IC50: > 10000 nM

## O=C(Nc1ccccn1)c1cc2ccc(O)cc2o/c1=N\c1ccccc1
[1]
  IC50: 12 nM
[2]
  IC50: 34 nM

## COc1ccc(/N=c2\oc3cc(O)ccc3cc2C(=O)NC(C)C)cc1
[1]
  IC50: 9.7 nM
[2]
  IC50: 6.7 nM

## CCCCNC(=O)c1cc2ccc(O)cc2o/c1=N\c1ccc(OC)cc1
[1]
  IC50: 18 nM
[2]
  IC50: 28 nM

## O=C(Nc1ccccn1)c1cc2ccc(O)cc2o/c1=N\c1ccc(I)cc1
[1]
  IC50: 13 nM
[2]
  IC50: 12 nM

## COc1ccc(/N=c2\oc3ccccc3cc2C(=O)Nc2ccccn2)cc1
[3]
  inhibition: < 30%

## COc1ccc(/N=c2\oc3cc(O)ccc3cc2C(=O)NCc2ccccc2)cc1
[4]
  Ki: 3.8 nM
[5]
  Ki: 51 nM
[1]
  IC50: 4.7 nM
[2]
  IC50: 24 nM
[6]
  Ki: 1.3 nM

## COc1ccc(/N=c2\oc3c(O)cccc3cc2C(=O)Nc2ccccn2)cc1
[3]
  inhibition: < 30%
[7]
  inhibition: < 30%
[1]
  IC50: > 10000 nM
[2]
  IC50: > 10000 nM

## COc1ccc(/N=c2\oc3cc(O)ccc3cc2C(=O)NCC(C)C)cc1
[1]
  IC50: 16 nM
[2]
  IC50: 28 nM

## COc1ccc(/N=c2\oc3ccc(O)cc3cc2C(=O)Nc2ccccn2)cc1
[3]
  inhibition: < 30%
[7]
  inhibition: < 30%
[1]
  IC50: > 10000 nM
[2]
  IC50: > 10000 nM

## O=C(O)c1ccc(/N=c2\oc3cc(O)ccc3cc2C(=O)Nc2ccccn2)cc1
[1]
  IC50: 7.6 nM
[2]
  IC50: 19 nM
